{"data": "Measurements of several laboratories", "read-out": "binding", "tspO A138F": "tspO (Cereibacter sphaeroides, UniProt Q9RFC8, A138F)", "PIK3CG": "Phosphatidylinositol 4,5-bisphosphate 3-kinase catalytic subunit gamma isoform (PIK3CG, Homo sapiens, UniProt P48736)", "CREBBP bromodomain": "CREB-binding protein, bromodomain (CREBBP, Homo sapiens, UniProt Q92793)"}
{"Compound": "CC1=C(/C=C/C(C)=C/C=C/C(C)=C/C=O)C(C)(C)CCC1", "target": "Cellular retinoic acid-binding protein 2 (CRABP2, Homo sapiens, UniProt P29373, L122E/R112E/R133K)", "assay": "fluorescence", "Kd [µM]": 0.894}
{"Compound": "C=CC1=C(C)c2cc3[nH]c(cc4nc(cc5[nH]c(cc1n2)c(C)c5CCC(=O)O)C(CCC(=O)O)=C4C)c(C)c3C=C", "target": "tspO A138F", "assay": "fluorescence", "Kd [µM]": 0.7}
{"Compound": "Nc1nc2c(ncn2[C@@H]2O[C@H](COP(=O)(O)OP(=O)(O)O)[C@@H](OP(=O)(O)OP(=O)(O)O)[C@H]2O)c(=O)[nH]1", "target": "gpmA (Escherichia coli, UniProt P62707)", "assay": "ITC", "Kd [µM]": 52}
{"Compound": "CO[C@H]1[C@H](O)[C@@H](CO)OC(O)[C@@H]1O (stereo partly drawn)", "target": "Nucleolar RNA helicase 2 (Homo sapiens, UniProt Q9NR30)", "assay": "MST", "Kd [µM]": 3.98}
{"Compound": "CCC(=O)N1CCC(C(=O)N(C)CC(=O)N2CCN(c3nc(-c4cnc(N)nc4C(F)F)nc(N4CCOCC4)n3)CC2)CC1", "target": "PIK3CG", "assay": "competition with immobilised ligand", "Kd [µM]": 0.016}
{"Compound": "C=CC1=C(C)C2=Cc3c(C=C)c(C)c4[n]3[Fe]([Cl])[n]3c(c(C)c(CCC(=O)O)c3=CC3=NC(=C4)C(C)=C3CCC(=O)O)=CC1=N2", "target": "tspO A138F", "assay": "fluorescence", "Kd [µM]": 0.7}
{"Compound": "Cc1cc(/N=N/c2ccc(S(=O)(=O)O)cc2)ccc1O", "target": "CREBBP bromodomain", "assay": "fluorescence", "Kd [µM]": 76}
{"Compound": "CCC(=O)N1CCC(C(=O)NCC(=O)N2CCN(c3nc(-c4cnc(N)nc4C(F)F)nc(N4CCOCC4)n3)CC2)CC1", "target": "PIK3CG", "assay": "competition with immobilised ligand", "Kd [µM]": 0.0013}
{"Compound": "Cc1cc2nc3c(=O)[nH]c(=O)nc-3n(C[C@H](O)[C@H](O)[C@H](O)CO)c2cc1C", "target": "Riboflavin-binding protein (Gallus gallus, UniProt P02752)", "assay": "ITC", "Kd [µM]": 0.127}
{"Compound": "CC(C)=CCc1c(O)ccc(C(=O)/C=C/c2ccc(O)cc2)c1O", "target": "Dihydroorotate dehydrogenase (quinone), mitochondrial (DHODH, Homo sapiens, UniProt Q02127)", "assay": "ITC", "Kd [µM]": 1.33}
{"Compound": "Cc1cc(/N=N/c2ccc(S(=O)(=O)O)cc2)cc(C)c1O", "target": "CREBBP bromodomain", "assay": "fluorescence", "Kd [µM]": 44}
{"Compound": "Cn1cc(C(=O)Nc2cccc(C(=O)O)c2)ccc1=O", "target": "CREBBP bromodomain", "assay": "competition with immobilised ligand", "Kd [µM]": 4.1}
